Experimental data from ChEMBL document CHEMBL1255182, “Methylantcinate A induces tumor specific growth inhibition in oral cancer cells via Bax-mediated mitochondrial apoptotic pathway” (Bioorg Med Chem Lett, 2010).

Assays:
[1] = Induction of apoptosis in human OECM1 cells assessed as early apoptotic cells at 50 uM after 3 hrs by Annexin V-FITC and propidium iodide staining (reference value: 0.69%); type: functional
OECM1 [2] = assay: Induction of apoptosis in human OECM1 cells assessed as increase of Bax protein expression after 6 hrs by Western blotting; type: functional, cell-based
How it was run: (§1)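 OEC-M1 cells exposed to 10, 25 or 50 µM or DMSO for 6 h. Equal amounts of total lysate immunoblotted for Bcl-2, Bcl-xL, Bax and PARP (116-kDa full-length, 85-kDa cleaved), with β-actin as loading control. Bands quantified as fold of vehicle control after β-actin normalization.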

[3] = Induction of apoptosis in human OECM1 cells assessed as cytoplasmic histone-associated DNA fragmentation at 25 uM after 4 hrs by TUNEL assay (reference value: 8.15%); type: functional
How it was run: (§2)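 After 4 h exposure to 25 or 50 µM or DMSO vehicle, OC-2 and OEC-M1 oral cancer cells were scored for DNA fragmentation by TUNEL labeling with flow cytometry, as % of cells. Mean ± SD of three determinations.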

OECM1 [4] = assay: Induction of apoptosis in human OECM1 cells assessed as decrease of Bcl-2 protein expression after 6 hrs by Western blotting; type: functional, cell-based; how it was run: as §1
OC2 [5] = assay: Induction of apoptosis in human OC2 cells assessed as caspase 3 activity at 50 uM by flow cytometry; type: functional, cell-based; settings: TDE = time-dependent effect
How it was run: (§3)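 OC-2 or OEC-M1 OSCC cells exposed to 50 µM for 3 h, 6 h and 9 h to follow caspase-3 activity over time. Activity read by flow cytometry with a specific peptide substrate.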

[6] = Induction of apoptosis in human OC2 cells assessed as cytoplasmic histone-associated DNA fragmentation at 25 uM after 4 hrs by TUNEL assay (reference value: 28.6%); type: functional; how it was run: as §2
[7] = Induction of apoptosis in human OC2 cells assessed as early apoptotic cells at 50 uM after 3 hrs by Annexin V-FITC and propidium iodide staining (reference value: 0.67%); type: functional
OECM1 [8] = assay: Induction of apoptosis in human OECM1 cells assessed as caspase 3 activity at 50 uM by flow cytometry; type: functional, cell-based; settings: TDE = time-dependent effect; how it was run: as §3
[9] = Induction of apoptosis in human OECM1 cells assessed as early apoptotic cells at 25 uM after 3 hrs by Annexin V-FITC and propidium iodide staining (reference value: 0.69%); type: functional
[10] = Induction of apoptosis in human OC2 cells assessed as caspase 3 activity at 25 uM after 3 hrs by flow cytometry (reference value: 48.99%); type: functional
[11] = Induction of apoptosis in human OECM1 cells assessed as cytoplasmic histone-associated DNA fragmentation at 50 uM after 4 hrs by TUNEL assay (reference value: 8.15%); type: functional; how it was run: as §2
[12] = Induction of apoptosis in human OC2 cells assessed as late apoptotic cells at 50 uM after 3 hrs by Annexin V-FITC and propidium iodide staining (reference value: 1.92%); type: functional
[13] = Induction of apoptosis in human OECM1 cells assessed as caspase 3 activity at 50 uM after 3 hrs by flow cytometry (reference value: 52.34%); type: functional
[14] = Induction of apoptosis in human OC2 cells assessed as early apoptotic cells at 25 uM after 3 hrs by Annexin V-FITC and propidium iodide staining (reference value: 0.67%); type: functional
[15] = Induction of apoptosis in human OECM1 cells assessed as late apoptotic cells at 25 uM after 3 hrs by Annexin V-FITC and propidium iodide staining (reference value: 5.18%); type: functional
OECM1 [16] = assay: Induction of apoptosis in human OECM1 cells assessed as decrease of Bcl-xL protein expression after 6 hrs by Western blotting; type: functional, cell-based; how it was run: as §1
[17] = Induction of apoptosis in human OECM1 cells assessed as late apoptotic cells at 50 uM after 3 hrs by Annexin V-FITC and propidium iodide staining (reference value: 5.18%); type: functional
[18] = Induction of apoptosis in human OC2 cells assessed as late apoptotic cells at 25 uM after 3 hrs by Annexin V-FITC and propidium iodide staining (reference value: 1.92%); type: functional
[19] = Cytotoxicity against human gingival fibroblast at up to 50 uM after 24 hrs by MTT assay
How it was run: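 Normal human gingival fibroblasts exposed to a range of concentrations for 24 h, with 50 the highest tested. DMSO vehicle control. Viability read by MTT formazan absorbance and compared with control for statistical significance.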

OC2 [20] = assay: (§4) Cytotoxicity against human OC2 cells after 24 hrs by MTT assay; type: functional, cell-based
How it was run: (§5)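 Human oral squamous carcinoma lines, from primary tumours of adult male Taiwanese betel quid chewers, exposed to a range of concentrations for 24 h. DMSO control. Viable cells read by MTT reduction to formazan (absorbance). IC50 is the concentration giving a 50% fall in absorbance relative to control.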

[21] = as §4; type: functional, cell-based; settings: OC2, 24 h; how it was run: as §5
[22] = Induction of apoptosis in human OC2 cells assessed as cytoplasmic histone-associated DNA fragmentation at 50 uM after 4 hrs by TUNEL assay (reference value: 28.6%); type: functional; how it was run: as §2
[23] = Induction of apoptosis in human OC2 cells assessed as caspase 3 activity at 50 uM after 3 hrs by flow cytometry (reference value: 48.99%); type: functional
[24] = (§6) Cytotoxicity against human OECM1 cells after 24 hrs by MTT assay; type: functional, cell-based; settings: OECM1, 24 h; how it was run: as §5
OECM1 [25] = assay: as §6; type: functional, cell-based; how it was run: as §5
OECM1 [26] = assay: Induction of apoptosis in human OECM1 cells assessed as PARP cleavage after 6 hrs by Western blotting; type: functional, cell-based; how it was run: as §1
[27] = Induction of apoptosis in human OECM1 cells assessed as caspase 3 activity at 25 uM after 3 hrs by flow cytometry (reference value: 52.34%); type: functional

In the case of `C=C(CC[C@@H](C)[C@H]1CC[C@H]2C3=C(C(=O)C[C@]12C)[C@@]1(C)CCC(=O)[C@@H](C)[C@@H]1CC3)C(C)C(=O)OC` (some centres not stated) [METHYLANTCINATE A], the Activity [1] is reported as 62.33%, the Activity (OECM1 [2]) is reported as “Dose-dependent effect” and the Activity [3] is reported as 56.5%. For the same molecule, the Activity (OECM1 [4]) was “Dose-dependent effect”, the Activity (OC2 [5]) was “tde” and the Activity [6] was 41.07%. For the same molecule, the Activity [7] was 9.09%, the Activity (OECM1 [8]) was “tde” and the Activity [9] was 59.73%. It also gave an Activity [10] of 59.19%, an Activity [11] of 57.8% and an Activity [12] of 14.3%. It also gave an Activity [13] of 87.07%, an Activity [14] of 15.35% and an Activity [15] of 23.63%. The Activity (OECM1 [16]) was “Dose-dependent effect”, the Activity [17] was 27.71% and the Activity [18] was 13.2%. The Activity [19] was “Non-toxic”, the Activity (OC2 [20]) was “Dose-dependent effect” and the IC50 [21] was 37.4 µM. It also gave an Activity [22] of 52.55%, an Activity [23] of 69.06% and an IC50 [24] of 24.5 µM. For the same molecule, the Activity (OECM1 [25]) was “Dose-dependent effect”, the Activity (OECM1 [26]) was “Dose-dependent effect” and the Activity [27] was 66.86%.
